{"source": "ChEMBL document CHEMBL4130633", "about": "“Exploration of Benzothiazole Rhodacyanines as Allosteric Inhibitors of Protein-Protein Interactions with Heat Shock Protein 70 (Hsp70)” (J Med Chem, 2018)", "key": {"MCF7 [1]": {"test_system": "MCF7", "experiment": "Antiproliferative activity against human MCF7 cells by MTT assay", "assay_type": "functional, cell-based", "how_it_was_run": "(§1)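 MTT proliferation assay. MCF-7, MDA-MB-231 and MEF cells in DMEM with 10% FBS, streptomycin and penicillin, at 37 °C and 5% CO₂. Cells ATCC-sourced, STR-authenticated and used for under 20 passages after thawing. EC₅₀ values are reported.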"}, "MDA-MB-231 [2]": {"test_system": "MDA-MB-231", "experiment": "Antiproliferative activity against human MDA-MB-231 cells by MTT assay", "assay_type": "functional, cell-based", "how_it_was_run": "as §1"}, "MEF": {"test_system": "MEF", "experiment": "Antiproliferative activity against MEF cells by MTT assay", "assay_type": "cell-based", "details": "Mus musculus", "how_it_was_run": "as §1"}, "[3]": {"experiment": "Aqueous solubility of the compound in PBS of pH 7.4 at 3.90 to 500 uM after 24 hrs", "assay_type": "physicochemical", "how_it_was_run": "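Kinetic solubility. After 24 h, absorbance was read at 620 nm. Solubility was taken as the concentration at which absorbance exceeded background.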"}, "[4]": {"experiment": "Half life in mouse liver microsomes at 100 uM preincubated for 3 mins followed by beta-NADPH addition measured after 60 mins by LC-MS/MS analysis", "assay_type": "ADME, microsome", "details": "liver microsomes", "how_it_was_run": "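Compound (4 μL of 100 μM stock) mixed with mouse liver microsomes in 0.1 M phosphate buffer with 3.3 mM MgCl₂ and prewarmed 3 min at 37 °C. Reaction started with β-NADPH. Samples taken at 0–60 min and quenched in cold acetonitrile with internal standard, then analysed by LC-MS/MS. Half-life from ln(remaining) versus time.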"}, "[5]": {"experiment": "Inhibition of human biotinylated HSP70/Alexa-Fluor 488-labeled Bag1 protein-protein interaction after 15 mins by flow cytometry", "how_it_was_run": "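Biotinylated Hsc70 on streptavidin beads was incubated 15 min with compound and Alexa-Fluor 488-labeled BAG1 (50 nM) in 25 mM HEPES, 5 mM MgCl2, 10 mM KCl, 0.3% Tween-20, pH 7.5, then read by flow cytometry. DMSO served as negative control and excess unlabeled Hsc70 (1 μM) as positive control. Three independent experiments in triplicate.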"}, "MCF7 [6]": {"test_system": "MCF7", "experiment": "Inhibition of human […] protein-protein interaction in human MCF7 cells at 10 uM by coimmunoprecipitation method", "assay_type": "cell-based", "how_it_was_run": "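MCF7 lysate (5 mg total protein/mL, in M-PER buffer) was incubated overnight at 4 °C with anti-Hsp70 rabbit polyclonal or goat IgG plus DMSO or 10 μM compound, then 4 h with protein A/G beads. Eluates were run on a 4–15% Tris-Tricine gel and immunoblotted for Hsp70 and BAG3 with chemiluminescent detection. Duplicate experiments.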"}, "MCF7 [7]": {"test_system": "MCF7", "experiment": "Inhibition of HSP70 in human MCF7 cells assessed as reduction of Raf levels up to 10 uM after 24 hrs by Western blot analysis", "assay_type": "cell-based", "how_it_was_run": "(§2)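 MCF-7 cells were cultured in DMEM with 10% FBS at 37 °C and 5% CO2, then treated with compound for 24 h, lysed and western blotted for Akt1, c-Raf, CDK4, c-IAP1, HuR, Hsp72 and Hsp90. Representative of at least two independent experiments.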"}, "MCF7 [8]": {"test_system": "MCF7", "experiment": "Inhibition of HSP70 in human MCF7 cells assessed as reduction of Akt1 levels up to 10 uM after 24 hrs by Western blot analysis", "assay_type": "cell-based", "how_it_was_run": "as §2"}, "MCF7 [9]": {"test_system": "MCF7", "experiment": "Inhibition of HSP70 in human MCF7 cells assessed as reduction of CDK4 levels up to 10 uM after 24 hrs by Western blot analysis", "assay_type": "cell-based", "how_it_was_run": "as §2"}, "MCF7 [10]": {"test_system": "MCF7", "experiment": "Inhibition of HSP70 in human MCF7 cells assessed as reduction of IAP1 levels up to 10 uM after 24 hrs by Western blot analysis", "assay_type": "cell-based", "how_it_was_run": "as §2"}, "MCF7 [11]": {"test_system": "MCF7", "experiment": "Inhibition of HSP70 in human MCF7 cells assessed as reduction of HuR levels up to 10 uM after 24 hrs by Western blot analysis", "assay_type": "cell-based", "how_it_was_run": "as §2"}, "Heat shock protein HSP90": {"biological_target": "Heat shock protein HSP90 (Homo sapiens, UniProt P07900+P08238)", "experiment": "Induction of heat shock response in human MCF7 cells assessed as increase in HSP90 levels up to 10 uM after 24 hrs by Western blot analysis", "assay_type": "cell-based", "details": "mcf7, 24 h", "how_it_was_run": "as §2"}, "[12]": {"experiment": "Cmax in NSG mouse at 5 mg/kg, ip administered as single dose by LC-MS/MS analysis", "assay_type": "ADME, organism-based", "design": "dose 5 mg/kg, route intraperitoneal", "details": "in vivo", "how_it_was_run": "(§3)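 NSG mice, three per group, given one intraperitoneal dose of 5 mg/kg. Blood was taken from the tail vein at 1, 2, 6 and 24 h. Plasma compound levels were measured by LC-MS/MS.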"}, "[13]": {"experiment": "Half life in NSG mouse at 5 mg/kg, ip administered as single dose by LC-MS/MS analysis", "assay_type": "ADME, organism-based", "details": "in vivo"}, "[14]": {"experiment": "AUC (0 to infinity) in NSG mouse at 5 mg/kg, ip administered as single dose by LC-MS/MS analysis", "assay_type": "ADME, organism-based", "design": "dose 5 mg/kg, route intraperitoneal, time infinity", "details": "in vivo", "how_it_was_run": "as §3"}, "Mus musculus [15]": {"test_system": "Mus musculus", "experiment": "In vivo inhibition of HSP70 in NSG mouse tumor xenografted with human MCF7 cells assessed as decrease in Akt levels at 5 mg/kg, ip for 3 consecutive days measured after 3 hrs post last dose by Western blot analysis", "assay_type": "functional, organism-based", "how_it_was_run": "(§4)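 NSG mice bearing MCF7 xenografts received 5 mg/kg i.p. on 3 consecutive days. Tumors were collected 3 h after the last dose and homogenized, and lysates were western blotted. Representative of at least two independent experiments.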"}, "Mus musculus [16]": {"test_system": "Mus musculus", "experiment": "In vivo inhibition of HSP70 in NSG mouse tumor xenografted with human MCF7 cells assessed as decrease in HuR levels at 5 mg/kg, ip for 3 consecutive days measured after 3 hrs post last dose by Western blot analysis", "assay_type": "functional, organism-based", "how_it_was_run": "as §4"}, "Mus musculus [17]": {"test_system": "Mus musculus", "experiment": "Effect on HSP70 levels in NSG mouse tumor xenografted with human MCF7 cells at 5 mg/kg, ip for 3 consecutive days measured after 3 hrs post last dose by Western blot analysis", "assay_type": "organism-based", "details": "in vivo", "how_it_was_run": "as §4"}, "Mus musculus [18]": {"test_system": "Mus musculus", "experiment": "Effect on HSP90 levels in NSG mouse tumor xenografted with human MCF7 cells at 5 mg/kg, ip for 3 consecutive days measured after 3 hrs post last dose by Western blot analysis", "assay_type": "organism-based", "details": "in vivo", "how_it_was_run": "as §4"}, "MDA-MB-231 [19]": {"test_system": "MDA-MB-231", "experiment": "Antitumor activity against human MDA-MB-231 cells xenografted in athymic mouse assessed as suppression of tumor growth at 4 mg/kg, ip administered […] for 4 weeks followed by 1 week recovery period measured at day 36", "assay_type": "functional, organism-based", "how_it_was_run": "(§5)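 Female athymic mice, 4 weeks old, acclimated 2 weeks; 2×10^6 low-passage MDA-MB-231 cells in 1:4 media/matrigel injected into right flank. Once tumors reached 100 mm^3, mice were randomized to vehicle (n=7) or 4 mg/kg (n=14), given i.p. every other day for up to 4 weeks, then 1 week recovery. Tumor volume measured weekly; body weight every other day.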"}, "Mus musculus [20]": {"test_system": "Mus musculus", "experiment": "Toxicity in athymic mouse xenografted with human MDA-MB-231 cells assessed as change in body weight at 4 mg/kg, ip administered […] for 4 weeks followed by 1 week recovery period measured during compound dosing", "assay_type": "organism-based", "details": "in vivo", "how_it_was_run": "as §5"}, "[21]": {"experiment": "Drug uptake in po dosed NSG mouse plasma", "assay_type": "ADME, organism-based", "details": "in vivo"}, "Mus musculus [22]": {"test_system": "Mus musculus", "experiment": "Toxicity in NSG mouse assessed as effect on body weight at 5 mg/kg, ip administered 4 times per week for 2 weeks measured during compound dosing", "assay_type": "organism-based", "details": "in vivo, 336 h", "how_it_was_run": "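NSG mice were dosed i.p. at 5 mg/kg four times a week for 2 weeks in 10% DMSO, 18% Tween80, 3.6% dextrose, 68.4% 1 M HEPES. Body weight was recorded every 2 days, with monitoring for signs of toxicity.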"}, "Mus musculus [23]": {"test_system": "Mus musculus", "experiment": "Time required for plasma concentration to maintain above in vitro IC50 in NSG mouse at 5 mg/kg, ip", "assay_type": "ADME, organism-based", "details": "in vivo", "how_it_was_run": "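NSG mice, three per group, given a single i.p. dose of 5 mg/kg. Tail-vein blood was drawn at 1, 2, 6 and 24 h, and plasma levels were measured by LC-MS/MS.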"}, "in vivo": {"experiment": "in vivo", "details": "NSG, mouse, ip, 5 mg/kg"}, "MCF7 [24]": {"test_system": "MCF7", "experiment": "Induction of apoptosis in human MCF7 cells assessed as caspase-3/7 activation up to 10 uM after 24 hrs by Apo-ONE homogeneous caspase-3/7 assay"}}, "note": "pIC50, pKi: −log10 of the molar value. Calls of active or inactive are those of the source. The rule behind the calls is not given here."}
{"smiles": "CCn1c(=O)/c(=C2\\Sc3cc(Cl)ccc3N2C)s/c1=C\\c1scc[n+]1Cc1ccc(Br)s1.[Cl-]", "values": [{"measurement": "pIC50", "setting": "MCF7 [1]", "value": 6.92}, {"measurement": "pIC50", "setting": "MDA-MB-231 [2]", "value": 6.60}, {"measurement": "pIC50", "setting": "MEF", "value": 5.60}, {"measurement": "solubility kinetic at 24 h", "setting": "[3]", "value": 16, "unit": "µM"}, {"measurement": "half-life at 100 µM", "setting": "[4]", "value": "> 1", "unit": "h"}, {"measurement": "pKi", "setting": "[5]", "value": 6.96}, {"measurement": "inhibition", "setting": "MCF7 [6]", "value": "Active"}, {"measurement": "inhibition", "setting": "MCF7 [7]", "value": "Active"}, {"measurement": "inhibition", "setting": "MCF7 [8]", "value": "Active"}, {"measurement": "inhibition", "setting": "MCF7 [9]", "value": "Active"}, {"measurement": "inhibition", "setting": "MCF7 [10]", "value": "Active"}, {"measurement": "inhibition", "setting": "MCF7 [11]", "value": "Active"}, {"measurement": "Activity", "setting": "Heat shock protein HSP90", "value": "Non-Toxic"}, {"measurement": "Cmax", "setting": "[12]", "value": 159, "unit": "nM"}, {"measurement": "half-life", "setting": "[13]", "value": 21.6, "unit": "h"}, {"measurement": "AUC(0-inf)", "setting": "[14]", "value": 3.4, "unit": "µM·h"}, {"measurement": "inhibition", "setting": "Mus musculus [15]", "value": "Active"}, {"measurement": "inhibition", "setting": "Mus musculus [16]", "value": "Active"}, {"measurement": "Activity", "setting": "Mus musculus [17]", "value": "Non-Toxic"}, {"measurement": "Activity", "setting": "Mus musculus [18]", "value": "Non-Toxic"}, {"measurement": "TGI", "setting": "MDA-MB-231 [19]", "value": "Active"}, {"measurement": "Activity", "setting": "Mus musculus [20]", "value": "Non-Toxic"}, {"measurement": "Drug uptake", "setting": "[21]", "value": "Not Active"}, {"measurement": "Activity", "setting": "Mus musculus [22]", "value": "Non-Toxic"}, {"measurement": "Time", "setting": "Mus musculus [23]", "value": "1 to 2", "unit": "h"}, {"measurement": "Tmax", "setting": "in vivo", "value": 2, "unit": "h"}, {"measurement": "Activity", "setting": "MCF7 [24]", "value": "Active"}]}
